Assay results reported in the EternaBench riboswitch data.

Test system: MS2 coat protein
Test: apparent Kd, MS2 coat protein; higher = weaker binding; RNA-MaP array; theophylline 2 mM where present
Outline: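 SNAP-549-labelled MS2 coat protein, doubled from 0.7 or 1.5 nM to 3 µM, was titrated over designs transcribed by stalled E. coli RNA polymerase on Illumina sequencing-chip clusters. Titrations were run without and then with constant ligand in 100 mM Tris-HCl pH 7.5, 80 mM KCl, 4 mM MgCl2, BSA, DTT, yeast tRNA and Tween-20. The apparent Kd is the median of filtered per-cluster fits to green signal normalised to red-channel RNA signal and control-cluster median Fmax.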

[1] = designed as: ON switch for theophylline, no ligand
[2] = ligand present: theophylline, designed as: ON switch for theophylline
[3] = designed as: OFF switch for theophylline, no ligand
[4] = ligand present: theophylline, designed as: OFF switch for theophylline

| Sequence | apparent Kd [1] [µM] | apparent Kd [2] [µM] | apparent Kd [3] [µM] | apparent Kd [4] [µM] |
| --- | --- | --- | --- | --- |
| UAAAAUAAAAGGGUGAAGGUAUAAACAGAUACCAGCCAGAUAACUGGCCCUUGGCAGCUGAAUGACAUGAGGAUCACCCAUGUCU | 0.012 | 0.0333 |  |  |
| UAAAUAAUCUGGGUGUAGGUAAUAACAGAUACCAGCCAGAUAACUGGCCCUUGGCAGCUGAUAACAUGAGGAUCACCCAUGUAAA | 0.0805 | 0.224 |  |  |
| UACACAUGACAUGAUACCAGCCCAUGUGAACAUGAGGAUCACCCAUGUAUGAGGACAUGAGGCCCUUGGCAGCAUGUAUACAUGA | 0.0103 | 0.0102 |  |  |
| UAUAGUGUGAUGGAUACCAGCAGAGAAAACGUUUAUCCUAACAUGAGGAUCACCCAUGUAUGCCCUUGGCAGCUGUUGUGUUAUA |  |  | 0.0317 | 0.0318 |
| UAUAUAUAUAUUGAUACCAGCAGAGAAAACGUUUAUCCUAACAUGAGGAUCACCCAUGUAUGCCCUUGGCAGCGGUAUAUAUAUA |  |  | 0.0257 | 0.038 |
| UCAUUUGAGUGAGAUGUAAGGUAUCAUGAUACCAGUAGAUAAUUAUACCCUUGGCAGCAUAACAUGAGGAUCACCCAUGUACAUG |  |  | 0.0228 | 0.0242 |
| UCGUGUAUUUCGGAUACCAGUGAAAUCGAUACAUGAGGAUCACCCAUGUGAGAGGAUGUACACCCUUGGCAGCUGUCUGUAUCUG | 0.0163 | 0.0152 |  |  |
| UCUACAUGAGGAUCACCCAUGUGCCAUGAUACCAGACAUGAAAAUGUCCCUUGGCAGCAUGGGUAGCGCAUCCGAAAGGAUGCGU | 0.0322 | 0.657 |  |  |
| UCUUACUAUAGUGAUACCAGACGUACAUGAGGAUCACCCAUGUUACAUUCUUGGUUAAAAGUCCCUUGGCAGCACGAUUUGUUCG |  |  | 0.00928 | 0.0095 |
| UCUUUCUAUAGUGAUACCAGACGUACAUGAGGAUCACCCAUGUUACAUUCUUGGUUAAAAGUCCCUUGGCAGCACGAUUUGUUCG |  |  | 0.00951 | 0.0102 |
| UCUUUCUAUGUAGAUACCAGCAUGUUAUCUUUCUUUUGACAUGAGGAUCACCCAUGUAAAUGCCCUUGGCAGCUACAUUUUCUUU | 0.0214 | 0.0154 |  |  |
| UGACAUUGCUCAGAUACCAGACAUGAGGAUCACCCAUGUACCAAGGUAACCGAAAGGCAUGUCCCUUGGCAGCUGAGCAAUGUCU |  |  | 0.0111 | 0.225 |
| UGACAUUGCUCAGAUACCAGACAUGAGGAUCACCCAUGUACCGAGGUACCCGAAAGGAAUGUCCCUUGGCAGCUGAGCAAUGUCU |  |  | 0.0109 | 0.152 |
| UGACAUUGCUGCGAUACCAGACAUGAGGAUCACCCAUGUACCAAGGUAAAGAAAUAACGUGUCCCUUGGCAGCGCAGCAAUGUCU |  |  | 0.00991 | 0.0911 |
| UGAUCCUACAGAGAUACCAGUGCCACUGAGUGACCAGACACAUGAGGAUCACCCAUGUAACACCCUUGGCAGCUCAACUAGAGGG | 0.0204 | 0.0697 |  |  |
| UGCAUCAUAAUCAUGUAGGUGCUAGGUGAUACCAGCAUCGAAAGAUGCCCUUGGCAGCACCAACAUGAGGAUCACCCAUGUAAUA | 0.216 | 0.0971 |  |  |
| UGGUUUGUGAUGGAUACCAGCAGAGAAAACGUUUAUCCUAACAUGAGGAUCACCCAUGUAUGCCCUUGGCAGCUGUUGUGGGCUA |  |  | 0.032 | 0.0349 |
| UGUAACAUGAGGAUCACCCAUGUGAGUGAUACCAGAUAAGUAGUAGUCCCUUGGCAGCAUAUUGGGCGAGUGUAUAGUCUAUACG | 0.157 | 0.179 |  |  |
| UGUAACAUGAGGAUCACCCAUGUGAGUGAUACCAGAUUAGUAGUAGUCCCUUGGCAGCAUAUUGGGCGAGUGUAUAGUCUAUGCG | 0.165 | 0.221 |  |  |
| UGUAUGUGAUUUGAUACCAGACCAGCUGGUGGUACAUGAGGAUCACCCAUGUAGGUUUGGGUCCCUUGGCAGCAAAUCGCAUACU | 0.0479 | 0.03 |  |  |
| UUAAAUGUGACGGAUACCAGCGUGUUGUAGAACAUGAGGAUCACCCAUGUAGUGAUCAAGCGCCCUUGGCAGCUGGUAUGUUUGA | 0.191 | 0.3 |  |  |
| UUAAUGGAGCUUUUAUUUACGAUUUCUGAUACCAGUGUUUCAUUUCACCCUUGGCAGCAGUGACAUGAGGAUCACCCAUGUAAUA | 0.0257 | 0.0228 |  |  |
| UUAUUUAUAAUGGAUACCAGUCGUAUGGCCCGGAAUCCUGACAUGAGGAUCACCCAUGUCGACCCUUGGCAGCUGUUAUGGGUUU |  |  | 0.0145 | 0.0246 |
| UUCUGGACCCGUGAUACCAGAGACAUGAGGAUCACCCAUGUACAUGAGGAUCACCCAUGUCUCCCUUGGCAGCACUGCAGGGAGC |  |  | 0.115 | 0.875 |
| UUUACAUGAGGAUCACCCAUGUGCCAUGAUACCAGACAUGAAAAUGUCCCUUGGCAGCAUGAGUGAUGCAUCCGAAAGGAUGUUU | 0.0816 | 0.611 |  |  |
| UUUGCACAUGAGGAUCACCCAUGUACAGAUACCAGCCUCAUCUACGGCCCUUGGCAGCUGAGAUAAUGGUGACGUGAUGGGCUUU |  |  | 0.014 | 0.0263 |
